Activity calls are given as the source filed them. The calls are words filed in the database; no cut-off is given here.
Tests used:
Oryctolagus cuniculus [1] = species: Oryctolagus cuniculus; assay: Inhibition of intestinal fluid accumulation in rabbit ligated ileal loop model injected in presence of cholera toxin after 16 hrs; format: functional; details: Ileum
Vibrio cholerae [2] = assay: Blockade of anti-CT antibody binding site of Vibrio cholerae cholera toxin preincubated for 15 mins before addition of anti-CT immunoglobulin G by immunoprecipitation-based SDS-PAGE
Vibrio cholerae [3] = assay: Binding affinity to Vibrio cholerae cholera toxin assessed as apparent isoelectric point at 100 mM by isoelectric focusing analysis (isoelectric point Rvb=6.8)
Vibrio cholerae [4] = assay: Binding affinity to Vibrio cholerae cholera toxin assessed as decrease in fluorescence intensity by fluorescence emission spectroscopy
Oryctolagus cuniculus [5] = species: Oryctolagus cuniculus; assay: Inhibition of intestinal fluid accumulation in rabbit ligated ileal loop model at 3.3 mM injected in presence of cholera toxin after 16 hrs; format: functional; details: Ileum
Oryctolagus cuniculus [6] = species: Oryctolagus cuniculus; assay: Inhibition of intestinal fluid accumulation in rabbit ligated ileal loop model at 21 mM injected in presence of heat labile enterotoxin after 16 hrs; format: functional; details: Ileum
How it was run: (§1)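 Rabbits were starved overnight with free access to water, then anesthetized. The ileum was tied into consecutive 7-cm loops proximal to the mesoappendix. LT-containing cell lysate (750 μl) was injected alone or with sodium linolate. After 16 h the fluid in each loop was collected and expressed as ml per cm loop length. Results are means ± SD of three independent experiments.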

Vibrio cholerae [7] = assay: Binding affinity to Vibrio cholerae cholera toxin assessed as inhibition of cholera toxin binding to ganglioside GM1 receptor relative to ganglioside GM1 receptor antagonist […]
Escherichia coli = assay: Binding affinity to enterotoxigenic Escherichia coli 12566 heat-labile enterotoxin assessed as inhibition of heat-labile enterotoxin binding to ganglioside GM1 receptor
How it was run: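 A clarified sonicated PBS lysate of E. coli 12566 containing LT (90 μl) was incubated with or without ligand in 100 μl for 15 min at room temperature. Samples were serially diluted onto immobilized GM1 and detected by ELISA with polyclonal rabbit anti-CT serum as primary antibody.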

[8] = Binding affinity to Vibrio cholerae cholera toxin assessed as inhibition of cholera toxin binding to ganglioside GM1 receptor treated 15 mins before receptor addition by ELISA
[9] = Binding affinity to Vibrio cholerae cholera toxin assessed as quenching of intrinsic fluorescence by two-state binding model assay
[10] = Inhibition of intestinal fluid accumulation in rabbit ligated ileal loop model assessed as fluid level at 1.65 mM injected in presence of cholera toxin after 16 hrs (RVb=1.6 +/- 0.2 ml/cm); format: functional, Oryctolagus cuniculus, Ileum
[11] = Inhibition of intestinal fluid accumulation in rabbit ligated ileal loop model assessed as fluid level at 10.5 mM injected in presence of heat labile enterotoxin after 16 hrs (RVb=5.5 +/- 1 ml); format: functional, Oryctolagus cuniculus, Ileum; how it was run: as §1

SMILES	inhibition (Escherichia coli)	IC50 [8]	Kd [9]	other results
CCCCC/C=C\C/C=C\CCCCCCCC(=O)O	Active			Activity (Oryctolagus cuniculus [1]): Dose-dependent effect; Activity (Vibrio cholerae [2]): inactive; Activity (Vibrio cholerae [3]): Active; Activity (Vibrio cholerae [4]): Active; inhibition (Oryctolagus cuniculus [5]): Active; Activity (Oryctolagus cuniculus [6]): Active; Ratio (Vibrio cholerae [7]): 200
CCCCC/C=C\C/C=C\C/C=C\C/C=C\CCCC(=O)O [ARACHIDONIC ACID]	Active	380 µM	180 µM	
CCCCC/C=C\C/C=C\CCCCCCCC(=O)O [LINOLEIC ACID]		410 µM		
CCCCCCCC/C=C\CCCCCCCC(=O)O [OLEIC ACID]	Active	410 µM	160 µM	
CCCCCCCCCCCCCCCC(=O)O [PALMITIC ACID]		5800 µM		
CCCCC/C=C\C/C=C\CCCCCCCC(=O)[O-].[Na+] [SODIUM LINOLATE]			130 µM	Activity [10]: 0.76 mL/cm; Activity [11]: 1 mL
CCCCCCCCCCCCCCCCCC(=O)O [STEARIC ACID]		5270 µM		

From ChEMBL document CHEMBL1151459, “Bile and unsaturated fatty acids inhibit the binding of cholera toxin and Escherichia coli heat-labile enterotoxin to GM1 receptor” (Antimicrob Agents Chemother, 2008)
